Source: PubChem
Only some compounds are listed: those with a hit (about 4.9% of all), similar ones and a draw of the others.
APP 5'UTR act: APP 5'UTR luciferase reporter activation | SH-SY5Y APP 5'UTR luciferase reporter, luminescence; zero percent = DMSO vehicle wells | activation, % at 2 µM | 190,000 compounds, 1% hits;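 active means activation above a set limit, based on mean plus 3 SD of controls, cut at about 140% in these data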
STAT3 activator: STAT3 signaling activation. U3A cells, IL-6 STAT3-luciferase reporter, luminescence; 100% = signal with IL-6 EC80 alone. activation (% of control), % at 5.6 µM. 190,000 compounds, 0.91% hits;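 active means activation above the screen-wide mean of compound activation plus 3 SD, cut at about 130% in these data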;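 further: 0% = background luminescence of wells with medium and substrate only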
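Test system: Human STAT1-deficient U3A cells with stable STAT3-luciferase reporter | Also added: Interleukin-6, 33 ng/mL | Timing: Compound pre-incubation 1 h before IL-6, then 6 h stimulation at 37 °C | Technique: Luciferase reporter luminescence | Read-out: Percent of IL-6-only median luminescence | Benchmarks: IL-6-only wells as 100% reference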
STAT1 act: STAT1 signaling activation | NIH 3T3 STAT1-luciferase reporter, IFN-gamma, luminescence; 100% = IFN-gamma alone, no compound | activation (% of control), % at 5.5 µM | 200,000 compounds, 2.6% hits | AID 932;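 active means activation above the screen-wide mean activation plus 3 SD, cut at about 130% in these data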;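 further: raw ratio to IFN-gamma control signal so 100% means no change and 0% no light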
STAT1 inh: inhibitors of IFN-gamma induced STAT1 signaling. AID 920. 200,000 compounds, 0.35% hits. inhibition, % at 5.5 µM. NIH 3T3 STAT1-luciferase reporter, luminescence;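 active means inhibition above a set limit, the mean inhibition across all tested compounds plus 3 SD, cut at about 34% in these data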;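 further: 0% = IFN-gamma with DMSO and 100% = IFN-gamma with 300 µM nifuroxazide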
NF-kB expr up: NF-kB expression increase, human neuronal cells; 190,000 compounds, 1.6% hits; NF-kB reporter expression; stronger effect = higher value; fold change at 12.5 µM; AID 1239; in the data active means fold change above about 3.3
STAT3 blocker: inhibitors of IL-6 induced STAT3 signaling; U3A cells, IL-6 STAT3-luciferase reporter, luminescence; host cell line lacks STAT1; inhibition, % at 5.5 µM; 190,000 compounds, 0.89% hits; AID 862;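 active means inhibition above the mean inhibition across all screened compounds plus 3 SD, cut at about 44% in these data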;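 further: 0% = DMSO only wells and 100% = 100 µM nifuroxazide control wells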
Starred values were filed as active, the others as inactive.

What do the screens show for `Cc1ccc([N+](=O)[O-])c2c1C(N1CC(C)OC(C)C1)C(C)(C)O2` (centres undefined)?
APP 5'UTR act: 7; STAT3 activator: 99; STAT1 act: 99; STAT1 inh: 1; NF-kB expr up: 1.3; STAT3 blocker: 1

Results for CSc1ccc(-c2nnn(Cc3ccc(Br)cc3)n2)cc1 ?
APP 5'UTR act: -4; STAT3 activator: 95; STAT1 act: 105; STAT1 inh: -6; NF-kB expr up: 1.6; STAT3 blocker: 10

How did Cc1ccc(C(=O)NNC(=S)Nc2cccc3ccccc23)s1 do in these assays?
APP 5'UTR act: 150*; STAT3 activator: 134*; STAT1 act: 108; STAT1 inh: -9; NF-kB expr up: 2.4; STAT3 blocker: -43

What do the screens show for `Cc1ccc(S(=O)(=O)/N=C(/Nc2ccc3[nH]c(=O)[nH]c3c2)c2ccc(F)cc2)cc1`?
APP 5'UTR act: -6; STAT3 activator: 102; STAT1 act: 101; STAT1 inh: -2; NF-kB expr up: 0.9; STAT3 blocker: 5

How did COc1ccc(-n2c(O)c(C=Nc3ccccc3)c3ccccc3c2=O)cc1 do in these assays?
APP 5'UTR act: 8; STAT3 activator: 82; STAT1 act: 111; STAT1 inh: -14; NF-kB expr up: 1.1; STAT3 blocker: 25

Results for NCCCC[C@H]1CNC(=S)N1CCCCC1CCCCC1 ?
APP 5'UTR act: 1; STAT1 act: 83; STAT1 inh: 20; NF-kB expr up: 0.81

How did COc1cc(C(=O)Nc2ccc(N(C)C)cc2)cc(OC)c1OC do in these assays?
APP 5'UTR act: 47; STAT3 activator: 109; STAT1 act: 133*; STAT1 inh: -36; NF-kB expr up: 1.3; STAT3 blocker: -3

Results for CCCCCc1ccc(S(=O)(=O)NCCc2ccncc2)cc1 ?
APP 5'UTR act: -7; STAT3 activator: 82; STAT1 act: 96; STAT1 inh: 5; NF-kB expr up: 0.81; STAT3 blocker: 26

What do the screens show for `COc1ccc(NC(=O)/C=C/c2ccc(F)cc2)cn1`?
APP 5'UTR act: 19; STAT3 activator: 96; STAT1 act: 136*; STAT1 inh: -40; NF-kB expr up: 2; STAT3 blocker: 7

Results for CC(=O)c1cn(C)c(=O)[nH]c1=O ?
APP 5'UTR act: -3; STAT3 activator: 106; STAT1 act: 103; STAT1 inh: -6; NF-kB expr up: 1; STAT3 blocker: -7

What do the screens show for `Cc1cc2[nH]c3c(c[n+](C)c4ccccc34)c2cc1C`?
APP 5'UTR act: -83; STAT3 activator: 151*; STAT1 act: 221*; STAT1 inh: -133; NF-kB expr up: 1.1; STAT3 blocker: -53

How did Cc1ccc(C(=O)CSc2nnc3c4ccccc4nc(Cc4ccccc4)n23)cc1 do in these assays?
APP 5'UTR act: 15; STAT3 activator: 98; STAT1 act: 96; STAT1 inh: 4; NF-kB expr up: 0.99; STAT3 blocker: 6

Results for C=CCn1c(SCC#N)nc2sc(CC)cc2c1=O ?
APP 5'UTR act: 23; STAT3 activator: 102; STAT1 act: 96; STAT1 inh: 3; NF-kB expr up: 1; STAT3 blocker: 2

Results for O=C(COc1ccc(Br)cc1CNC1CCCC1)Nc1ccccc1 ?
APP 5'UTR act: -3; STAT3 activator: 101; STAT1 act: 97; STAT1 inh: 0; NF-kB expr up: 0.83; STAT3 blocker: 3

How did O=C(Nc1ccc(Cl)cc1Cl)C1=Cc2ccccc2OC1 do in these assays?
APP 5'UTR act: 221*; STAT3 activator: 81; STAT1 act: 141*; STAT1 inh: -45; NF-kB expr up: 5.9*; STAT3 blocker: 26

Results for O=C(Nc1nc(-c2nc3ccccc3s2)cs1)C1COc2ccccc2O1 (centres undefined) ?
APP 5'UTR act: 36; STAT3 activator: 107; STAT1 act: 132*; STAT1 inh: -34; NF-kB expr up: 3; STAT3 blocker: -9

How did O=C(/C=C/c1ccccc1[N+](=O)[O-])Nc1ccccc1 do in these assays?
APP 5'UTR act: 172*; STAT3 activator: 81; STAT1 act: 128; STAT1 inh: -33; NF-kB expr up: 8.3*; STAT3 blocker: 26
